In ChEMBL document CHEMBL4038266, “Griseofulvin Derivative and Indole Alkaloids from Penicillium griseofulvum CPCC 400528” (J Nat Prod, 2017):

Experiments:
[1] = tested on: Human immunodeficiency virus 1; assay: Antiviral activity against VSV pseudotyped HIV1 infected in SupT1 cells after 48 hrs by luciferase reporter gene assay; assay type: functional, cell-based; conditions: Human immunodeficiency virus 1, SUP-T1, 48 h
Summary of the method: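 VSV-G pseudotyped HIV-1 produced by cotransfecting 293T cells (2 × 10^5/mL) with 0.6 μg pNL-Luc-E and 0.4 μg pHIT/G. Supernatant harvested after 48 h, 0.45 μm filtered, and capsid quantified by p24 antigen-capture ELISA. SupT1 cells infected at MOI 1 with or without compound, 37 °C, 48 h. Inhibition read by firefly luciferase. Efavirenz positive control.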

[2] = tested on: Staphylococcus aureus; assay: Antibacterial activity against Staphylococcus aureus after 18 hrs by broth microdilution method; assay type: functional
Summary of the method: (§1)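 Broth microdilution per CLSI, using ATCC standard strains. Final compound concentrations ran from 0.125 to 256 μg/mL. Plates were incubated at 37 °C for 18 h. MIC was taken as the lowest concentration preventing visible bacterial growth. Levofloxacin served as the positive control.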

[3] = tested on: Escherichia coli; assay: Antibacterial activity against Escherichia coli after 18 hrs by broth microdilution method; assay type: functional; summary of the method: as §1

| SMILES | IC50 [1] [µM] | MIC [2] [µg/mL] | MIC [3] [µg/mL] |
| --- | --- | --- | --- |
| COC1=CC(=O)C[C@@H](C)[C@]12Oc1c(Cl)c(OC)cc(OC)c1C2=O [GRISEOFULVIN] | 87.1 | > 64 | > 64 |
| COc1ccc2c3c1C(=O)CC(C)(C)N3C(=O)[C@]21C[C@]2([N+](=O)[O-])CN3CCC[C@H]3C[C@@H]2C1(C)C | 57.7 | > 64 | > 64 |
| Cc1cc(=O)n2c(n1)-c1c(cc3cccc4c3c1C(=O)N4)C2(C)C | 20.5 | > 64 | > 64 |
| COc1cc(OC)c2c(c1Cl)O[C@@]1(C(=O)C=C(NCCC(C)C)C[C@H]1C)C2=O | 33.2 | > 64 | > 64 |
| CN1C(=O)c2c3c(cc4cccc1c24)C(C)(C)NC3=O | 12.6 | > 64 | > 64 |
| CC(=O)[C@@]1(O)C(=O)N2C(C)(C)[C@@H]3Cc4cccc5c4[C@@]4(O[C@@]1(O)[C@@]2(O)[C@H]34)C(=O)N5 | 70.1 | > 64 | > 64 |
| Cc1cc(=O)n2c(n1)-c1c(cc3cccc4c3c1C(=O)N4C)C2(C)C | 77.9 | > 64 | > 64 |
| COC1=CC(=O)C[C@@H](C)[C@]12Oc1cc(OC)cc(OC)c1C2=O | 89.7 | > 64 | > 64 |
| COc1cc(O)c2c(=O)c3c(C)cc(O)cc3oc2c1 | 79.4 | > 64 | > 64 |
